Screens (PubChem)
Most compounds without a hit are left out; they make up all but 2.4% or so of the library.
SR-BI uptake up: activators of SR-BI mediated HDL lipid uptake. activation, % at 12.5 µM. CHO ldlA[mSR-BI] cells, DiI-HDL uptake fluorescence, 3 h; 100 = double the neutral-control signal. 320,000 compounds, 0.096% hits;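 active means mean replicate activation of at least 60% and every replicate at or above 60%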;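 further: 0% = median plate neutral-control signal and 100% = twice that signal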
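System: LDL receptor-deficient CHO ldlA cells overexpressing murine SR-BI | Timing: 3 h uptake period with compound, 37 °C | Medium: HEPES-buffered (25 mM, pH 7.4) F12 plus 0.5% BSA | Dosing: Single-point compound dose | Signal: Bottom-read fluorescence, 550/595 nm | Read-out: Retained DiI signal reflecting DiI-HDL uptake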
MIN6 prolif: inducers of beta-cell replication in MIN6 cells. 330,000 compounds, 0.29% hits. proliferation, % at 10 µM. AID 2380. MIN6 cells proliferation, ATPlite luminescence, 48 h; cells starved in 0.2% serum; 100% = growth in 10% serum;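 active means compounds whose signal lies at least 3.5 SD above the mean of all wells on their plate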;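 further: 0% = DMSO-treated cells in low-serum medium and 100% = 10% serum control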
SR-BI DiI inh: inhibitors of mouse SR-BI mediated HDL lipid uptake. inhibition, % at 12.5 µM. 320,000 compounds, 0.96% hits. ldlA[mSR-BI] CHO cells, DiI-HDL uptake fluorescence, 3 h. AID 488896. Q61009;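 active means mean replicate inhibition of at least 70% and a set share of replicates each scoring 70 or more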;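 further: 0% = median of neutral control wells and 100% = median of positive control wells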
m5-HT2A agonist: agonists of mouse serotonin 5-HT2A receptor (HTR2A). 360,000 compounds, 0.66% hits. AID 624169. activation, % at 7.6 µM. CHO-K1 mHTR2A beta-arrestin complementation, luminescence; percent of 30 µM serotonin response;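 active means activation above a run cutoff, the mean activation of all tested compounds plus 3 SD, cut at about 14% in these data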;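 further: 0% = plate median of compound wells and 100% = 30 µM serotonin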
Target sequence (P35363 whole entry, looked up): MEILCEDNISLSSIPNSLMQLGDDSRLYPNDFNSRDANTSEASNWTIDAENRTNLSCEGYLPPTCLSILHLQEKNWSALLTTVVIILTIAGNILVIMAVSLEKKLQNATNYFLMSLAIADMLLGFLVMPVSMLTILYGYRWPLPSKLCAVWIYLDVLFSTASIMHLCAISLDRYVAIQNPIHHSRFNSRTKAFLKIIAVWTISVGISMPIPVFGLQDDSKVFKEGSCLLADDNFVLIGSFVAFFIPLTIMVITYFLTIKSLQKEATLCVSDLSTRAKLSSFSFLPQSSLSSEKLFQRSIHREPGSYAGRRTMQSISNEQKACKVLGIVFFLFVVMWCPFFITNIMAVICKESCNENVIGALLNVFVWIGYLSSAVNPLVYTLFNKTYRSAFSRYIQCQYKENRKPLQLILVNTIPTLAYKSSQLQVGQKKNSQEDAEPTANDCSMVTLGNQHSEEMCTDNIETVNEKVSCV
Calb FLC: C. albicans growth modulation with fluconazole. C. albicans CaCi-2 + fluconazole, Alamar Blue growth, 48 h. growth inhibition, % (concentration not given with the values). 300,000 compounds, 0.57% hits;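 active means growth inhibition above about 58% in most replicates, limit read from the data, passing the limit was not always enough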;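 further: all wells also contain fluconazole at 8 µg/ml as a sub-toxic cotreatment; 0% = median of DMSO wells and 100% = median of geldanamycin control wells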
Insulin prom up: MIN6 insulin promoter up-regulation | z-score at 5 µM | MIN6 insulin promoter-GFP reporter, high-content imaging; active compounds read high | 190,000 compounds, 0.3% hits;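 active means z-score above 3 at 5 µM with at least 500 cells counted in the well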
MOR ag counter: OPRM1 agonism in mouse HTR2A counterscreen | shares compounds with m5-HT2A agonist | 2,300 compounds, 5.3% hits | AID 624380 | activation, % at 9.3 µM | U2OS OPRM1 beta-arrestin PathHunter, luminescence; DMSO 0%, DAMGO 9.3 µM 100%;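 active means mean activation above the mean of DMSO-only wells plus 3 SD, cut at about 0.5% in these data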
m5-HT2A ag conf: confirmation of mouse HTR2A serotonin receptor agonists; shares compounds with m5-HT2A agonist; CHO-K1 PathHunter beta-arrestin recruitment, luminescence; DMSO 0%, 30 µM serotonin 100%; activation, % at 7.6 µM; 2,300 compounds, 19% hits;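 active means mean activation across triplicates above the hit threshold derived in the original primary screen, cut at about 15% in these data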
Starred values were filed as active, the others as inactive; ? = inconclusive; · = not tested or not shown.

SMILES	SR-BI uptake up	MIN6 prolif	SR-BI DiI inh	m5-HT2A agonist	Calb FLC	Insulin prom up	MOR ag counter	m5-HT2A ag conf
Cc1ccc(NC(=O)CSc2nc(O)c(Cc3ccccc3)c(=O)n2-c2ccccc2)cc1	21	-4	-10	-1	5	0.69	·	·
COc1cc(-c2nnc(-c3cc(OC)c(OC)c(OC)c3)o2)cc(OC)c1OC	-60	0	60	17*	?	-0.35	0	-2
CC1(C)CC(N2CCCC2)=CC(=[N+]2CCCCC2)C1	15	-6	-15	-1	-31	-4.1	·	·
COc1ccc(OC)c(C2=NS(=O)(=O)N(C)C(C(=O)NCc3ccco3)=C2)c1	-5	4	5	2	12	·	·	·
CC1CN=C(NS(=O)(=O)c2ccccc2)N1 (stereo not given)	·	·	·	-2	·	·	·	·
O=C(NCc1ccccc1Cl)C(=O)NCC1OCCN1S(=O)(=O)c1ccc(F)cc1 (stereo not given)	-5	4	5	16*	3	·	-1	-5
CN1CCN(C(=O)CN2C(=O)COc3ccc(S(=O)(=O)N4CCOCC4)cc32)CC1	10	2	-10	18*	9	·	-1	12
CC(C)NC(=O)N[C@H]1CC[C@H](CC(=O)NCc2ccc(Oc3ccccc3)cc2)O[C@@H]1CO	·	·	·	15*	·	·	-1	-4
COC(=O)[C@]12CCCCC=C1N(Cc1ccc(Cl)cc1Cl)C(=O)[C@H](CC(=O)NCCc1ccccc1OC)C2	·	·	·	-1	·	·	·	·
Cc1nc(NCCc2ccc(S(N)(=O)=O)cc2)c2c(C)c(C)sc2n1	-21	-2	21	16*	-1	·	-1	-3
CCCCOc1ccc(C(=O)NCC(=O)NC2CCC(C)CC2)cc1 (stereo not given)	12	-3	-12	18*	10	·	0	0
CC(NC(=O)c1ccc2ccccc2n1)c1ccc(Br)cc1 (stereo not given)	3	-1	-3	-8	-5	·	·	·
Cc1ccc(S(=O)(=O)NC(=O)C2(C)CCN2C(=O)Cc2ccc(Cl)cc2Cl)nc1 (stereo not given)	·	·	·	2	·	·	·	·
Cc1ccc(NC(=O)C(C)OC(=O)CSc2ccccc2)cc1 (stereo not given)	12	2	-12	-2	·	·	·	·
CC1(c2nc3ccccc3[nH]2)c2ccccc2C(=O)N1Cc1ccccn1 (stereo not given)	·	·	·	7	·	·	·	·
CC1CC(C)CN(CCOCCSc2ccccc2)C1 (stereo not given)	11	-2	-11	16*	5	·	0	1
O=c1[nH]c(CSc2nc(-c3ccc(F)cc3)cs2)nc2ccccc12	0	-1	0	2	-4	-0.39	·	·
COCc1ccccc1C1=CC(=O)C[C@H](c2ccc(OC)cc2)C1	-10	2	10	-2	·	·	·	·
CCOc1ccc(OCC(=O)N2CCC3(CC2)CC(=O)c2ccccc2O3)cc1	-6	-4	6	19*	0	·	0	2
COc1ccc(CN2CCN(c3ccccn3)CC2)c(OC)c1	25	-2	-25	40*	-15	-0.06	0	82*
O=C(CN1C(=O)c2cccnc2Oc2ccc(Cl)cc21)Nc1ccccc1F	-18	-5	18	19*	2	·	0	3
CCC/C=C(\CCC)C(NS(=O)(=O)c1cccc2cccnc12)c1ccc(C(=O)OC)cc1 (stereo not given)	·	-8	·	·	-3	0.21	·	·
CCOc1ccc(CCNC(=O)c2ccc3c(=O)[nH]c4c(C(=O)NC(C)C)sc(=S)n4c3c2)cc1	-50	-5	50	19*	-22	·	-1	0
C=CCn1c(=N)n(CC(O)c2ccco2)c2ccccc21 (stereo not given)	9	0	-9	15*	-3	-1.1	0	-2
Cc1nc(N2CCCC2)c2nnn(Cc3ccccc3Cl)c2n1	-18	7	18	18*	-26	-0.92	-1	-2
SMILES	SR-BI uptake up	MIN6 prolif	SR-BI DiI inh	m5-HT2A agonist	Calb FLC	Insulin prom up	MOR ag counter	m5-HT2A ag conf
CC(=O)N/C(=C\c1ccccc1)C(=O)OCC(=O)N(CC(C)C)c1c(N)n(Cc2ccccc2)c(=O)[nH]c1=O	1	-3	-1	7	·	·	·	·
C=CCn1c(SCC(=O)NC2CCCCC2)nnc1-c1ccccn1	8	-3	-8	14*	3	·	-1	-1
CN1C[C@@H]2[C@@H]3C(=O)N(C)C(=O)[C@@H]3[C@](Cc3ccccc3)(C1=O)N2C(=O)c1ccccc1	17	·	-17	-2	·	·	·	·
Cc1cc(C)cc(CC(=O)N2CCC2(C)C(=O)NS(=O)(=O)c2ccc(C#N)cc2)c1 (stereo not given)	·	·	·	16*	·	·	-1	-3
O=C(NC1CCCC1)C1CCCN1S(=O)(=O)c1cccc2cccnc12 (stereo not given)	6	-3	-6	22*	-1	-0.49	0	-1
O=C(CN1CCN(c2cccc(Cl)n2)CC1)N1CC(O)CO1 (stereo not given)	-10	-2	10	27*	-2	·	0	-4
CCN(C(=O)CSc1nc(-c2cccs2)nc2ccccc12)C1CCS(=O)(=O)C1 (stereo not given)	-37	2	37	2	·	·	·	·
COC(=O)c1ccc2c(c1)C(=O)/C(=C/c1ccc(C)cc1)O2	-6	-3	6	1	-2	0.31	·	·
CCc1nn2c(=O)cc(COC(=O)c3cc(Cl)c(OC)c(OC)c3)nc2s1	-24	-1	24	17*	·	·	0	-3
Cc1cccc(C)c1NC(=O)C(C1CC1)n1c(-c2ccc(-c3ccccc3)cc2)nc2ccccc21 (stereo not given)	·	·	·	-4	·	·	·	·
Cc1ccc2c(C)c(C(=O)Nc3c(C)n(C)n(-c4ccccc4)c3=O)oc2c1C	-26	-3	26	17*	8	-0.54	0	40*
Cc1ccc(-c2ccc(=O)n(CC(=O)Nc3ccc4c(c3)OCCO4)n2)cc1	11	0	-11	-2	-13	0.49	·	·
Cc1cccc2c1N(C(=O)c1ccco1)C(C)(C)c1ssc(=S)c1-2	4	0	-4	2	9	-0.17	·	·
O=C(Cc1ccccc1)NCCCc1ccccc1	9	-2	-9	3	-8	0.75	·	·
c1ccc(Cc2noc(CN3CCCC(CN4CCOCC4)C3)n2)cc1 (stereo not given)	8	-3	-8	15*	-17	-0.18	0	0
Cc1[nH]c(=O)[nH]c(=O)c1S(=O)(=O)N1CCCC(C(=O)N2CCC(Cc3ccccc3)CC2)C1 (stereo not given)	26	3	-26	19*	·	1	-1	-4
CC1C/C(=N/Nc2nc3ccccc3[nH]2)CC(C)(C)C1 (stereo not given)	19	-5	-19	-4	-27	-1.8	·	·
C=Cc1cnc([N+](=O)[O-])n1C	·	·	·	2	·	·	·	·
